Data published in ChEMBL document CHEMBL1123533, “Anticonvulsant activity of piperidinol and (dialkylamino)alkanol esters” (J Med Chem, 1986).

Legend:
[1] = biological target: T1, GABA-A receptor; anion channel (Homo sapiens) (UniProt P14867+P47870+P18507+P28472+P48169+Q99928+Q9UN88+P34903+O00591+O14764+Q8N1C3+P18505+P78334+P47869+P31644+Q16445); experiment: Binding of [3H]- TBPS radioligand against Gamma-aminobutyric acid receptor at 100 uM; format: protein-complex assay
[2] = biological target: T1, GABA-A receptor; anion channel (Homo sapiens); experiment: Binding of [3H]- muscimol radioligand against GABA receptor/chloride channel complex at 100 uM; format: protein-complex assay
Summary of the method: (§1)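 Rat brain membranes, about 1000 μg protein, in 50 mM Tris-citrate pH 7.1 with 5 nM [3H]muscimol. Incubated 30 min at 0 °C, test compound at 100 μM. Nonspecific binding was defined with 100 μM GABA. Bound ligand was separated by rapid filtration with one buffer wash, and filter radioactivity was counted.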

[3] = biological target: T1, GABA-A receptor; anion channel (Homo sapiens); experiment: Binding of [3H]- Diazepam radioligand against GABA receptor/chloride channel complex at 100 uM; format: protein-complex assay
Summary of the method: (§2)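 Rat cerebral cortical membranes, about 1000 μg protein, in 50 mM Tris pH 7.4. Incubated with 5 nM [3H]diazepam for 30 min at 0 °C, test compound at 100 μM. Nonspecific binding was defined with 10 μM clonazepam. Ended by rapid filtration with one buffer wash, and retained radioactivity was counted.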

[4] = Inhibition of [3H]BTX binding to guinea pig voltage-dependent sodium channel
[5] = species on record: Mus musculus; experiment: Antiepileptic (anticonvulsant) activity in mice through maximal electroshock seizure (MES) assay; format: functional, organism-based
Summary of the method: (§3)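 Mice dosed at 30, 100 and 300 mg/kg and tested 30 min after administration. Seizures were evoked by 60-cycle AC, 50 mA, delivered for 0.2 s through corneal electrodes, with saline instilled in the eye first. Protection means abolition of the hind limb tonic extension. MES ED50 was quantified on select compounds.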

[6] = system: Mus musculus; experiment: Antiepileptic (anticonvulsant) activity in mice through maximal electroshock seizure (MES) assay; No anticonvulsant activity at 300 mg/kg; format: functional, organism-based; parameters: dose 300 mg/kg; summary of the method: as §3
[7] = Inhibition of [3H]BTX binding to guinea pig voltage-dependent sodium channel; remark: listed apart in the source
[8] = biological target: T1, GABA-A receptor; anion channel (Homo sapiens); experiment: Inhibition of [3H]TBPS binding to GABA-A receptor at 100 uM; format: protein-complex assay
Summary of the method: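 Rat cerebral cortical membranes, about 1000 μg protein, in 50 mM Tris-citrate pH 7.5 containing 200 mM NaCl with 2 nM [35S]TBPS. Incubated 90 min at 23 °C, test compound at 100 μM. Picrotoxin 10 μM defined nonspecific binding. Ended by rapid filtration with one buffer wash, and filter radioactivity was counted.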

[9] = biological target: Gamma-aminobutyric acid receptor subunit gamma-1 (Rattus norvegicus) (UniProt P23574); experiment: Inhibition of [3H]- Diazepam binding to Gamma-aminobutyric acid (GABA-A) receptor at 100 uM; summary of the method: as §2
Chain of Gamma-aminobutyric acid receptor subunit gamma-1 (Rattus norvegicus) (P23574 whole entry): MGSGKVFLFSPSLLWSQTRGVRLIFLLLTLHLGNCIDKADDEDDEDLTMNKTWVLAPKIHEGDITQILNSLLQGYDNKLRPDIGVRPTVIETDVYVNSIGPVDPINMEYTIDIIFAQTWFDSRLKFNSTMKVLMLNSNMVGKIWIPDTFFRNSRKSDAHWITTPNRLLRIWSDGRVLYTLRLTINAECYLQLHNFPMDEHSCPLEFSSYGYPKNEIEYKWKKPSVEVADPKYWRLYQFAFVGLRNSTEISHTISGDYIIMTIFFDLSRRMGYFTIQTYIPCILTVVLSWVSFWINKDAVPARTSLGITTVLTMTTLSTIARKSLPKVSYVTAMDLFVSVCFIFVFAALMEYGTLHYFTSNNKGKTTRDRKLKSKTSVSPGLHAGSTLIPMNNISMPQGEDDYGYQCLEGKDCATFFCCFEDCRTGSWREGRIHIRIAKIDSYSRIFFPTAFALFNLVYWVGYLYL

[10] = Inhibition of [3H]BTX binding to guinea pig voltage-dependent sodium channel; remark: listed apart in the source
[11] = biological target: T1, GABA-A receptor; anion channel (Homo sapiens); experiment: Inhibition of [3H]muscimol binding to GABA-A receptor at 100 uM; format: protein-complex assay; summary of the method: as §1
[12] = system: Mus musculus; experiment: Antiepileptic (anticonvulsant) activity in mice through maximal electroshock seizure (MES) assay. No activity at 300 mg/kg; format: functional, organism-based; parameters: dose 300 mg/kg; summary of the method: as §3

| SMILES | IC50 [4] [µM] | EC50 [5] [mg/kg] | EC50 [6] | other results |
| --- | --- | --- | --- | --- |
| CN1CCC(C)(OC(=O)c2ccccc2CCc2ccccc2)CC1 | 3.2 | 28 |  | Stimulation [1]: 50%; inhibition [2]: 40%; inhibition [3]: 42% |
| CCC1(c2ccccc2)C(=O)NC(=O)NC1=O [PHENOBARBITAL] |  | 22 |  |  |
| CN1CCC(OC(=O)c2ccc(Cl)cc2)CC1 | > 10 |  | Not Active |  |
| COc1cccc(C(=O)OC2CCN(C)CC2)c1 |  | < 100 |  |  |
| CCN(CC)CCCOC(=O)c1ccccc1CCc1ccccc1 | 6 | < 30 |  |  |
| COc1ccccc1C(=O)OC1CCN(C)CC1 | > 10 |  | Not Active |  |
| CN1CCC(OC(=O)c2ccccc2Br)CC1 | > 10 |  | Not Active |  |
| COc1ccc(CCC(=O)OC2CCN(C)CC2)cc1OC | > 10 |  | Not Active |  |
| CN1CCC(OC(=O)c2ccccc2CCc2ccccc2)CC1 | 5.4 | 25 |  | inhibition [2]: 27%; inhibition [3]: 50% |
| CN1CCC(OC(=O)c2ccccc2COc2ccccc2)CC1 | > 10 | 26 |  | Stimulation [1]: 37%; inhibition [2]: 35%; inhibition [3]: 37% |
| CN1CCC(OC(=O)c2ccccc2C(=O)c2ccccc2)CC1 |  |  | Not Active | Stimulation [1]: 1%; inhibition [2]: 21%; inhibition [3]: 46%; IC50 [7]: > 10 µM |
| Cc1ccc(C(=O)OC2CCN(C)CC2)cc1 | 10 |  | Not Active |  |
| CN1CCC(OC(=O)c2ccc(-c3ccccc3)cc2)CC1 | 10 | < 100 |  |  |
| COc1ccc(C(=O)OC2CCN(C)CC2)cc1OC | > 10 |  | Not Active |  |
| CCN(CC)CCOC(=O)c1ccccc1-c1ccccc1 | 7.5 | 10 |  | inhibition [8]: 4%; inhibition [2]: 31%; inhibition [3]: 26% |
| Cc1[nH]c(C)c(C(=O)OC2CCN(C)CC2)c1C | > 10 |  | Not Active |  |
| CN1CCC(OC(=O)c2ccccc2Cc2ccccc2)CC1 | 3.4 | < 30 |  |  |
| CCC(=O)OC1CCN(C)CC1 |  |  | Not Active | Stimulation [1]: 9%; inhibition [2]: 10%; Stimulation [9]: -14%; IC50 [7]: > 10 µM |
| CN1CCC(C)(OC(=O)c2ccccc2-c2ccccc2)CC1 | 3.8 |  | Not Active |  |
| CN1CCC(OC(=O)c2ccccc2-c2ccccc2)CC1 | 10 | 12 |  |  |
| CCN(CC)CCCOC(=O)c1ccccc1-c1ccccc1 |  | 7.8 |  | IC50 [10]: 4.6 µM; inhibition [8]: 47%; inhibition [2]: 59%; inhibition [3]: 51% |
| CCN(CC)CCOC(=O)c1ccccc1CCc1ccccc1 | 3.9 | < 300 |  |  |
| CCN(CC)CC(C)OC(=O)c1ccccc1-c1ccccc1 (configuration not stated) | 6.8 | < 30 |  |  |
| CN1CCC(OC(=O)c2cccc(O)c2)CC1 | > 10 |  | Not Active |  |
| O=C1NC(=O)C(c2ccccc2)(c2ccccc2)N1 [PHENYTOIN] |  | 9.5 |  |  |
| Cc1cc(C)c(C(=O)OC2CCN(C)CC2)cc1C | > 10 |  |  | Stimulation [1]: 3%; inhibition [11]: 57%; inhibition [3]: 37%; EC50 [12]: 46 mg/kg |
| CN1CCC(OC(=O)c2ccc3ccccc3c2)CC1 | > 10 | < 100 |  |  |
| CN1C(=O)CC(C)(c2ccccc2)C1=O (configuration not stated) [METHSUXIMIDE] |  | 76 |  |  |
| CN1CCC(OC(=O)c2ccccc2Oc2ccccc2)CC1 | 3.6 |  | Not Active |  |
